Source: PubChem BioAssay (The Scripps Research Institute Molecular Screening Center)
TAAR1 antagonist = human TAAR1 antagonism | Q96RJ0 | CHO RD-HGA16 TAAR1, Fluo-8 calcium fluorescence, antagonist | inhibition, % at 3 µM | actives 1.5% (n = 360,000) | AID 624466;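 active = inhibition above a per-plate cutoff, the mean inhibition of test compounds on that plate plus 3 SD, cut at about 49% in these data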
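System: CHO RD-HGA16 cells bearing hTAAR1. Reagent: EC80 β-phenethylamine stimulus. Schedule: seeding 17-24 h prior, 75-min 37 °C, 30-min RT dye loading. Signal: Fluo-8 intracellular calcium dye fluorescence, real-time kinetic reads. Read-out: % inhibition from peak post-agonist over basal fluorescence ratio. Benchmarks: vehicle wells and EC80 agonist wells. Replicates: n of 1.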
M1 PAM = potentiates human M1 receptor response to acetylcholine; P11229; CHO-K1 hM1, Fluo-8 calcium fluorescence, ACh EC20; 0% = ACh EC20, 100% = maximal ACh; activation, % at 3 µM; actives 0.088% (n = 360,000); in the data active = activation above about 19%, passing the limit was not always enough
Target sequence (P11229 whole entry, looked up): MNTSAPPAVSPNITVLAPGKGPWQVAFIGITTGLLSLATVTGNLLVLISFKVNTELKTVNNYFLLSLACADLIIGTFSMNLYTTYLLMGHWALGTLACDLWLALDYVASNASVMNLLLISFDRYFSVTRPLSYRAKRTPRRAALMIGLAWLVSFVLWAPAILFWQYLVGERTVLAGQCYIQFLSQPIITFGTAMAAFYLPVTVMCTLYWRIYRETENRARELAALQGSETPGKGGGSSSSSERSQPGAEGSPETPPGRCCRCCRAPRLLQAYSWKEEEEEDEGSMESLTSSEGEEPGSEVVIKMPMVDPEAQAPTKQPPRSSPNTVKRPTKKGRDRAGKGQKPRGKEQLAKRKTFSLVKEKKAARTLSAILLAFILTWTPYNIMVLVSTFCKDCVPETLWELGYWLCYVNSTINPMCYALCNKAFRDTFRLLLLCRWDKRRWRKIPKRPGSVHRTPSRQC
CHRM1 antagonist = blocks human M1 muscarinic receptor | CHO-K1 hM1, Fluo-8 calcium fluorescence, ACh EC80 antagonist | inhibition, % at 3 µM | AID 588852 | actives 1.3% (n = 360,000) | P11229;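 active = percent inhibition above its own plate's cutoff, namely the mean of that plate's compound wells plus 3 SD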;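 note: peak over basal fluorescence ratio during 140 s after agonist addition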
CHRM1 agonist = human M1 muscarinic receptor agonism; P11229; activation, % at 3 µM; CHO-K1 hM1, Fluo-8 calcium fluorescence, agonist mode; 0% DMSO, 100% acetylcholine EC100; actives 0.33% (n = 360,000);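 active = activation above the run's mean compound activation plus 3 SD, cut at about 16% in these data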;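 note: peak over basal fluorescence ratio within a 140 s kinetic read after compound addition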
TAAR1 agonist = agonists of human TAAR1 | Q96RJ0 | CHO RD-HGA16 TAAR1, Fluo-8 calcium fluorescence; vehicle wells 0%, saturating PEA agonist 100% | activation, % at 3 µM | actives 0.99% (n = 360,000);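 active = activation above the mean activation of all test compounds in the run plus 3 SD, cut at about 38% in these data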
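Test system: RD-HGA16 (CHO) cells co-expressing Gα16 and hTAAR1; dosing: one-point dosing at 3 µM (nominal); timing: 17-24 h seeding, 75 min 37 °C dye, 30 min RT; signal: kinetic Fluo-8 calcium fluorescence; read-out basis: % activation relative to PEA EC100 response; controls: DMSO and PEA EC100; replicates: n 1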
TAAR1 ag conf = human TAAR1 agonism, confirmed; AID 651783; activation, % at 3 µM; CHO RD-HGA16 TAAR1, Fluo-8 calcium fluorescence; scaled: DMSO 0%, maximal phenethylamine 100%; actives 82% (n = 2,400); shares compounds with TAAR1 agonist;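 active = activation above a cutoff set at the run's mean compound activation plus 3 SD, cut at about 39% in these data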
Ga16 nonsel ag = nonselective agonism, TAAR1 counter-screen; shares compounds with TAAR1 agonist; CHO-Ga16 parental, Fluo-8 calcium fluorescence; normalized to maximal ATP response, DMSO zero; activation, % at 3 µM; actives 50% (n = 2,400);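 active = activation above the run cutoff, the mean activation over all tested wells plus 3 SD, cut at about 12% in these data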
TAAR1 desensitize = human TAAR1 agonist that also desensitizes the receptor; shares compounds with TAAR1 agonist; CHO RD-HGA16 hTAAR1, Fluo-8 calcium, beta-PEA response inhibition; inhibition, % at 3 µM; actives 46% (n = 2,400); AID 651951;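 active = inhibition above the run cutoff, the mean inhibition of all test compounds plus 3 SD, cut at about 49% in these data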;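 note: beta-PEA stimulus applied at its EC80; loss of beta-PEA calcium signal after compound pretreatment read as receptor desensitization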
Ga16 nonsel ant = nonselective Ga16 antagonism, counter-screen. shares compounds with TAAR1 agonist. CHO-Ga16 ATP-induced calcium, Fluo-8 fluorescence. inhibition, % at 3 µM. actives 39% (n = 2,400);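 active = inhibition above the plate's mean compound inhibition plus 3 SD, computed per plate, cut at about 22% in these data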
Hits are given with their value; i = inactive; nt = no result shown. In the library only some 3.4% were active in any assay of this set; here they are far more common.

SMILES	TAAR1 antagonist	M1 PAM	CHRM1 antagonist	CHRM1 agonist	TAAR1 agonist	TAAR1 ag conf	Ga16 nonsel ag	TAAR1 desensitize	Ga16 nonsel ant
C[C@H](O)[C@@H]1C(=O)N2CCc3c([nH]c4c(-c5ccc6c(c5)OCO6)cccc34)[C@@H]2C[C@@H]1N(C)C(=O)NC1CCCCC1	i	nt	nt	nt	i	nt	nt	nt	nt
O=C1Nc2ccccc2/C1=C/c1ccccc1Cl	i	i	i	i	i	nt	nt	nt	nt
CCCNC(=O)c1cc2c(c(-c3cccc(-c4ccccc4F)c3)n1)[C@@H](CCO)N(C(=O)CC1CC1)C2	i	nt	nt	nt	i	nt	nt	nt	nt
S=C(SSC(=S)N1CCOCC1)N1CCOCC1	i	i	i	i	56	54	23	i	i
C[C@@H]1ON(C)[C@H]2C[C@H]3c4cc(-c5cccc(Cl)c5)ccc4CCN3C[C@@H]12	i	nt	nt	nt	i	nt	nt	nt	nt
COc1cc(/C=C2/SC(=S)N(Cc3ccccc3)C2=O)cc(Cl)c1O	89	i	i	25	103	182	198	101	100
CCOC(=O)c1c(S(=O)(=O)NCCc2cccs2)c(C)n(C)c1C	i	i	i	i	55	i	i	i	i
CCOC(=O)c1ccc(NC(=S)NCc2ccccc2)cc1	i	i	i	i	i	nt	nt	nt	nt
O=C1Nc2ccccc2-n2nnnc2C1N1CCN(C(=O)c2ccco2)CC1 (stereo unspecified)	i	nt	nt	nt	i	nt	nt	nt	nt
O=C(NCCc1cccs1)C1CC(c2ccccc2[N+](=O)[O-])=NO1 (stereo unspecified)	i	i	i	i	46	57	i	i	i
COc1ccc(C(=O)NC(=S)NNC(=O)c2c(-c3ccccc3)noc2C)cc1OC	i	i	i	i	68	70	47	i	i
O=C(Nc1ccccc1F)c1ccc(CNS(=O)(=O)c2cccc(C(F)(F)F)c2)cc1	i	i	i	i	46	i	16	i	i
CC(C)Cn1c(=O)c2ccccc2n2c(CCC(=O)O)nnc12	i	i	i	i	i	nt	nt	nt	nt
Fc1ccccc1N1CCN(C(c2cccs2)c2nnnn2CCc2ccccc2)CC1 (stereo unspecified)	i	i	i	i	77	83	i	56	i
CC1CN(C(=O)c2cc3cc(F)ccc3[nH]2)CC(C)O1 (stereo unspecified)	i	i	i	i	i	nt	nt	nt	nt
CCN1C(=O)C(CC(=O)Nc2ccc(OC)cc2)N(CCc2ccccc2)C1=S (stereo unspecified)	i	i	i	i	i	nt	nt	nt	nt
C=CCOc1ccc(CN(C)C(=O)c2ccc(CNS(=O)(=O)c3ccc(C)c(C)c3)cc2)cc1	i	i	i	i	i	nt	nt	nt	nt
N=C1/C(=C\c2coc3ccccc3c2=O)C(=O)N=C2SC=CN12	60	i	41	47	148	110	118	75	75
CN1CCN(S(=O)(=O)c2ccc(Cl)c(C(F)(F)F)c2)CC1	i	i	i	i	i	nt	nt	nt	nt
O=C1c2ccccc2C(=O)N1CC#CCN1CCN(C(c2ccccc2)c2ccccc2)CC1	i	i	i	i	i	nt	nt	nt	nt
COC(=O)[C@]12C[C@H](CC(=O)NCc3cccc(C(F)(F)F)c3)C(=O)N(Cc3ccccc3)C1=C[C@H](C(C)C)O[C@@H]2C1CC1	i	nt	nt	nt	i	nt	nt	nt	nt
O=S(=O)(NC1=NCCC1)c1cccc(NC(=S)NCCc2ccccc2)c1	i	i	i	i	62	i	i	i	i
O=C(N/N=C/c1cccc(O)c1)N/N=C/c1cccc(O)c1	i	i	i	i	46.4	81.0	i	i	i
COc1cc2c(c(OC)c1OC)C1(CCCCC1)CC2NS(=O)(=O)C(C)C (stereo unspecified)	49	nt	nt	nt	92	i	i	i	i
COc1cc(/C=C2/S/C(=N/S(=O)(=O)c3ccccc3)NC2=O)c([N+](=O)[O-])cc1OC	i	i	i	i	i	nt	nt	nt	nt
SMILES	TAAR1 antagonist	M1 PAM	CHRM1 antagonist	CHRM1 agonist	TAAR1 agonist	TAAR1 ag conf	Ga16 nonsel ag	TAAR1 desensitize	Ga16 nonsel ant
O=c1cc(Nc2ccc3c(c2)OCO3)[nH]c(=O)n1-c1ccc(Br)cc1	i	i	i	i	48	76	i	i	i
NC(=O)COC(=O)c1cc(-c2cccs2)nn1-c1ccccc1	i	i	i	i	i	nt	nt	nt	nt
OC(c1ccccc1)(c1ccccc1)C1CCN(CCCOc2cc(F)cc(F)c2)CC1	i	nt	nt	nt	49	i	32	49	46
CC1NC(C)c2c(ccc3ccccc23)O1 (stereo unspecified)	nt	i	i	i	nt	nt	i	nt	i
CC1(C)N=C(N)N=C(N)N1c1ccccc1	i	i	i	i	i	nt	nt	nt	nt
COc1ccc(C(=O)NNC(=S)NC(=O)c2ccc(Br)o2)cc1OC	i	i	i	i	50	i	13	i	i
COc1ccc(OC)c(/C=C/C(=O)OCC(=O)Nc2nnc(-c3ccccc3)o2)c1	i	i	i	i	i	nt	nt	nt	nt
CCN(CC)CCSc1nnc2c3cc(F)ccc3n(Cc3ccccc3)c2n1	i	i	i	i	i	nt	nt	nt	nt
Nc1[nH]c(C(=O)c2ccccc2)c(-c2cccc(C(F)(F)F)c2)c1C(=O)NCCc1c[nH]c2ccccc12	i	nt	nt	nt	i	nt	nt	nt	nt
COc1ccccc1NS(=O)(=O)c1cccc(NC(=O)Nc2ccc(Cl)cc2)c1	76	i	44	i	56	46	19	93	58
CCOC(=O)c1ccc(NC(=S)NCCc2ccccc2F)cc1	i	i	61	i	70	89	i	86	33
OC(c1ccccc1)(c1ccccc1)C1CCN(CCCOc2ccc(-c3ccncc3)cc2)CC1	53.1	nt	nt	nt	41.8	45.8	26.9	54.3	36.2
CC(=O)O[C@@H]1C=C[C@@H](C#Cc2ccc(C(C)(C)C)cc2)O[C@@H]1COC(=O)NC(C)C	i	nt	nt	nt	i	nt	nt	nt	nt
CCOc1ccccc1N1CCN(C(=O)CNC(=O)c2ccc(OC)c(OC)c2)CC1	i	i	i	i	i	nt	nt	nt	nt
COC(=O)C1=C(C)N(Cc2ccc(Br)cc2)C(=S)NC1c1ccccc1 (stereo unspecified)	i	nt	nt	nt	i	nt	nt	nt	nt
O=C(/C=C/c1ccc(F)cc1)NC(=S)NNC(=O)[C@H]1C[C@@H]1c1ccccc1	82	i	i	49	132	88	99	72	66
O=C(COc1ccccc1)N1c2ccccc2Sc2ccccc21	i	i	i	i	i	nt	nt	nt	nt
S=C(NCc1ccccc1)NCc1ccc(CNC(=S)NCc2ccccc2)cc1	65	i	i	i	56	51	20	63	47
COc1cc(OC)c(-n2cc(-c3ccc(OC)c(OC)c3)[nH]c2=S)cc1Cl	i	i	i	i	96	i	i	i	i
